Assay results from ChEMBL document CHEMBL5661972, “In vitro biological activity of a novel small-molecule inhibitor of polo-like kinase 1” (Mol Cancer Ther, 2007).

Legend:
[1] = Inhibition of CDK2/cyclin A (unknown origin); parameters: species or system Homo sapiens
NHDF [2] = assay: Induction of cell cycle arrest in human HDF cells assessed as accumulation of cells at >4N phase at 3 micromol/L incubated for 24 hrs by propidium iodide staining based flow cytometry analysis (reference value: 2.4 %); format: toxicity; details: 3 µM, dose 3 µmol/L
In short: (§1)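 Cells seeded in six-well plates at densities that keep them in log growth (HDF 120,000, 60,000 or 30,000; H460 100,000, 50,000 or 25,000 per well for 24, 48 or 72 h). Treated with 1 or 3 μmol/L. Floating and adherent cells collected, ethanol-fixed, permeabilized with Triton X-100 and stained with propidium iodide. DNA content read by flow cytometry as % singlet cells.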

CDK1/Cyclin A = CDK1/Cyclin A (Homo sapiens, UniProt P06493); assay: Inhibition of CDK1/cyclin A (unknown origin); format: protein-complex assay
Chain of CDK1/Cyclin A (P06493 whole entry): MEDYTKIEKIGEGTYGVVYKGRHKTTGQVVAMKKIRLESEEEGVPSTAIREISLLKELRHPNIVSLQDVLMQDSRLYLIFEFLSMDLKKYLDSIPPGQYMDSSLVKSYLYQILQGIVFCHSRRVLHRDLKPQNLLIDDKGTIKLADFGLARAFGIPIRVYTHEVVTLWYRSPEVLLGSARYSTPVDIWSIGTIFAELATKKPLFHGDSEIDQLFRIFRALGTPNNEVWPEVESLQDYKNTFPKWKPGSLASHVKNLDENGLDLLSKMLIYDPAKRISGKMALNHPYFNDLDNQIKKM
Chain of CDK1/Cyclin A (P20248 whole entry, further chain): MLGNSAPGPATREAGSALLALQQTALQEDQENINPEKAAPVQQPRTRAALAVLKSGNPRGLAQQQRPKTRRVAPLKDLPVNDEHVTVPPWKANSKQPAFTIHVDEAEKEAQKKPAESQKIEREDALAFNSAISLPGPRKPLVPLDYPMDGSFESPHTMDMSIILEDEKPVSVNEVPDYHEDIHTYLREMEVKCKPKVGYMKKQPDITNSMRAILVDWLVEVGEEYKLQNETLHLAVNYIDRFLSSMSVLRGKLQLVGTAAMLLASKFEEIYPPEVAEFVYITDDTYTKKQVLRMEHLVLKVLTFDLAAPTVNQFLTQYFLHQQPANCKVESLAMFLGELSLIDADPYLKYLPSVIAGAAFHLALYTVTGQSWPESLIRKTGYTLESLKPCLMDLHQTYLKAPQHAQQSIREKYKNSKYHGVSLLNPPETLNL

[3] = Selectivity ratio of IC50 for cytotoxicity against human HDF cells to IC50 for antiproliferative activity against human PC-3 cells; format: toxicity, cell-based; details: HDF cells versus PC-3 cells
NHDF [4] = assay: Induction of cell cycle arrest in human HDF cells assessed as accumulation of cells at G1 phase at 3 micromol/L incubated for 24 hrs by propidium iodide staining based flow cytometry analysis (reference value: 57.0 %); format: toxicity; details: 3 µM, dose 3 µmol/L; in short: as §1
[5] = Inhibition of EGFR (unknown origin); parameters: species or system Homo sapiens
NHDF [6] = assay: Cytotoxicity against human HDF cells assessed as outgrowth of cells at 0.37 to 3.3 micromol/L incubated for 72 hrs by methylene blue staining based analysis; format: toxicity, cell-based; details: dose 0.37-3.3 µmol/L
In short: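 HDF seeded at 1,300 and H460 at 600 per well in 96-well plates. After 24 h, exposed to vehicle (0.3% DMSO) or compound at 0.37–30 μmol/L for 72 h. Wells were then washed with PBS and refed with drug-free medium containing gentamicin. Regrowth was followed by methylene blue staining at set time points over 13 days in total.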

NCI-H460 [7] = assay: Induction of cell cycle arrest in human NCI-H460 cells assessed as accumulation of cells at >4N phase at 3 micromol/L incubated for 72 hrs by propidium iodide staining based flow cytometry analysis (reference value: 0.9 %); format: functional; details: dose 3 µmol/L, at 3 µM; in short: as §1
NCI-H460 [8] = assay: Induction of cell cycle arrest in human NCI-H460 cells assessed as accumulation of cells at Sub-2N phase at 1 micromol/L incubated for 72 hrs by propidium iodide staining based flow cytometry analysis (reference value: 2.1 %); format: functional; details: dose 1 µmol/L, at 1 µM
[9] = Selectivity ratio of IC50 for cytotoxicity against human HDF cells to IC50 for antiproliferative activity against human A549 cells; format: toxicity, cell-based; details: HDF cells versus A549 cells, read-out: Ratio IC50
NHDF [10] = assay: Induction of cell cycle arrest in human HDF cells assessed as accumulation of cells at Sub-2N phase at 3 micromol/L incubated for 72 hrs by propidium iodide staining based flow cytometry analysis (reference value: 0.7 %); format: toxicity; details: 3 µM, dose 3 µmol/L; in short: as §1
NHDF [11] = assay: Induction of cell cycle arrest in human HDF cells assessed as accumulation of cells at >4N phase at 3 micromol/L incubated for 48 hrs by propidium iodide staining based flow cytometry analysis (reference value: 3.0 %); format: toxicity; details: 3 µM, dose 3 µmol/L; in short: as §1
NHDF [12] = assay: Induction of cell cycle arrest in human HDF cells assessed as accumulation of cells at S phase at 3 micromol/L incubated for 24 hrs by propidium iodide staining based flow cytometry analysis (reference value: 13.2 %); format: toxicity; details: 3 µM, dose 3 µmol/L; in short: as §1
[13] = biological target: Proto-oncogene tyrosine-protein kinase Src (Homo sapiens, UniProt P12931); assay: Inhibition of c-src (unknown origin)
Chain of Proto-oncogene tyrosine-protein kinase Src (P12931 2-536 limits assumed): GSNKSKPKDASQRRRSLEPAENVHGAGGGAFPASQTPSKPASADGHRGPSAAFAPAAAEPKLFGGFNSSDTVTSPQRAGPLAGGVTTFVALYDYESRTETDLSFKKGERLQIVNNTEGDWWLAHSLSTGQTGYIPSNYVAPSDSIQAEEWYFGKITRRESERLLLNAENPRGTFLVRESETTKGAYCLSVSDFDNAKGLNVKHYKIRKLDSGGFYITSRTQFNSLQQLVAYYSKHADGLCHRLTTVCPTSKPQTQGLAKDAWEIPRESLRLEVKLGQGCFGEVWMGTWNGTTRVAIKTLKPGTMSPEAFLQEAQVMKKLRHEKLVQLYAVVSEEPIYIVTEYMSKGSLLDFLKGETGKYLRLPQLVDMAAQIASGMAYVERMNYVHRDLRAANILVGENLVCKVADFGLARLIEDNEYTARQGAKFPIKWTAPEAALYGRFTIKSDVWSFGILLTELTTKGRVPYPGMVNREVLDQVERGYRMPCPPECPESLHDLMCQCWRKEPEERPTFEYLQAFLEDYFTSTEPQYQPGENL

[14] = Cytotoxicity against human HDF cells assessed as inhibition of cell growth; format: toxicity, cell-based; details: HDF cells (NHDF, human dermal fibroblasts)
In short: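 Cells grown 3 days in 96-well plates, seeded so vehicle controls stay in log growth (MES-SA/DX5 7,000, MES-SA 6,000, HDF 5,000 per well). Exposed to 3-fold dilutions, 30–0.00152 μmol/L, in medium with 5% FBS, 50 μg/mL gentamicin and 0.3% (v/v) DMSO. HDF medium was low-glucose DMEM; MES-SA lines used McCoy's 5A.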

NHDF [15] = assay: Induction of cell cycle arrest in human HDF cells assessed as accumulation of cells at S phase at 1 micromol/L incubated for 48 hrs by propidium iodide staining based flow cytometry analysis (reference value: 4.7 %); format: toxicity; details: 1 µM, dose 1 µmol/L; in short: as §1
[16] = biological target: Serine/threonine-protein kinase PLK3 (Homo sapiens, UniProt Q9H4B4); assay: Inhibition of human PLK3 expressed in baculovirus infected in Trichoplusia ni cells using Biotin-Ahx-SFNDTLDFD as substrate in presence of ATP by TopCount scintillation proximity assay; parameters: species or system Trichoplusia ni cell
Chain of Serine/threonine-protein kinase PLK3 (Q9H4B4 whole entry): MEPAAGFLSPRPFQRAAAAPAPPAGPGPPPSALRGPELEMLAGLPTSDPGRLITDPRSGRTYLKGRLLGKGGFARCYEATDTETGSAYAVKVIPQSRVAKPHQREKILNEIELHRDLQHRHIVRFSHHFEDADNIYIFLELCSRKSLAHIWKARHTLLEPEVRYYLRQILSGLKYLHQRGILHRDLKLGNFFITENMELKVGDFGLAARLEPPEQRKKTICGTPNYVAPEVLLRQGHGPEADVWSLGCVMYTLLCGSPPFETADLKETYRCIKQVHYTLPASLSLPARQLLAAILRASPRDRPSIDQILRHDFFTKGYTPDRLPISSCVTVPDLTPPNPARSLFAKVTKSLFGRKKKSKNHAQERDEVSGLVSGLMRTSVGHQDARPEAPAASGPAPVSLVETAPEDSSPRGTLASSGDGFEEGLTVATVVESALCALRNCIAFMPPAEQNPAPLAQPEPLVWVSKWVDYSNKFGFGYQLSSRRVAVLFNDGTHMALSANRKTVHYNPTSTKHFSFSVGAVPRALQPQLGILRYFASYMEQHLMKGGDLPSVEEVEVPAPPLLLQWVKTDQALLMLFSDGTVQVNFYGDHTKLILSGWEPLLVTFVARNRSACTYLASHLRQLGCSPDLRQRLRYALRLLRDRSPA
In short: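 Full-length PLK3 (5 nmol/L) from baculovirus-infected Trichoplusia ni cells in 25 mmol/L HEPES pH 7.2, 15 mmol/L MgCl2, 1 μmol/L ATP with [γ-33P]ATP, 1 μmol/L biotinylated peptide, BSA, DTT. Incubated 1–1.5 h at 22°C in the linear range. Stopped with EDTA plus streptavidin SPA beads, then counted or imaged. Signal above EDTA background taken as percent inhibition versus DMSO wells.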

NHDF [17] = assay: Induction of cell cycle arrest in human HDF cells assessed as accumulation of cells at G2-M phase at 1 micromol/L incubated for 72 hrs by propidium iodide staining based flow cytometry analysis (reference value: 8.2 %); format: toxicity; details: 1 µM, dose 1 µmol/L; in short: as §1
[18] = Selectivity ratio of IC50 for cytotoxicity against human HDF cells to IC50 for antiproliferative activity against human NCI-H460 cells; format: toxicity, cell-based; details: HDF cells versus NCI-H460 cells, read-out: Ratio IC50
In short: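 HDF (5,000/well) and H460 (2,000/well) cells exposed 3 days to 3-fold dilutions (30–0.00152 μmol/L) in medium with 5% FBS, gentamicin and 0.3% DMSO (low-glucose DMEM for HDF, RPMI 1640 for H460); vehicle controls growing logarithmically. IC50 from each line gives the HDF/H460 ratio.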

NCI-H460 [19] = assay: Induction of cell cycle arrest in human NCI-H460 cells assessed as accumulation of cells at Sub-2N phase at 1 micromol/L incubated for 24 hrs by propidium iodide staining based flow cytometry analysis (reference value: 4.0 %); format: functional; details: dose 1 µmol/L, at 1 µM
NCI-H460 [20] = assay: Induction of cell cycle arrest in human NCI-H460 cells assessed as accumulation of cells at S phase at 1 micromol/L incubated for 48 hrs by propidium iodide staining based flow cytometry analysis (reference value: 18.5 %); format: functional; details: dose 1 µmol/L, at 1 µM
NHDF [21] = assay: Induction of cell cycle arrest in human HDF cells assessed as accumulation of cells at >4N phase at 1 micromol/L incubated for 72 hrs by propidium iodide staining based flow cytometry analysis (reference value: 1.4 %); format: toxicity; details: 1 µM, dose 1 µmol/L; in short: as §1
NHDF [22] = assay: Induction of cell cycle arrest in human HDF cells assessed as accumulation of cells at G1 phase at 3 micromol/L incubated for 72 hrs by propidium iodide staining based flow cytometry analysis (reference value: 85.6 %); format: toxicity; details: 3 µM, dose 3 µmol/L; in short: as §1
NCI-H460 [23] = assay: Induction of cell cycle arrest in human NCI-H460 cells assessed as accumulation of cells at G1 phase at 1 micromol/L incubated for 24 hrs by propidium iodide staining based flow cytometry analysis (reference value: 45.5 %); format: functional; details: dose 1 µmol/L, at 1 µM; in short: as §1
NHDF [24] = assay: Induction of cell cycle arrest in human HDF cells assessed as accumulation of cells at Sub-2N phase at 1 micromol/L incubated for 72 hrs by propidium iodide staining based flow cytometry analysis (reference value: 0.7 %); format: toxicity; details: 1 µM, dose 1 µmol/L; in short: as §1

IC50 [1]: 7.6 µM
IC50 (CDK1/Cyclin A): > 10 µM
IC50 [5]: > 10 µM
IC50 [13]: > 10 µM
IC50 [16]: 0.0091 µM
Compound: COc1cc2ncn(-c3cc(OCc4ccccc4C(F)(F)F)c(C(N)=O)s3)c2cc1OC [GW843682X]
Activity (NHDF [2]): 6%
selectivity ratio [3]: 0.9
Activity (NHDF [4]): 21.1%
Activity (NHDF [6]): Toxic
Activity (NCI-H460 [7]): 51%
Activity (NCI-H460 [8]): 16%
selectivity ratio [9]: > 10
Activity (NHDF [10]): 9.1%
Activity (NHDF [11]): 11.2%
Activity (NHDF [12]): 4.2%
IC50 [14]: 6.14 µM
Activity (NHDF [15]): 7.4%
Activity (NHDF [17]): 21.6%
selectivity ratio [18]: > 10
Activity (NCI-H460 [19]): 11.6%
Activity (NCI-H460 [20]): 24.3%
Activity (NHDF [21]): 3.5%
Activity (NHDF [22]): 5.6%
Activity (NCI-H460 [23]): 27.3%
Activity (NHDF [24]): 1.3%
